pIC50: −log10 of the molar value.
Experiments:
[1] = test system: Mus musculus; assay: (§1) Analgesic activity was evaluated in mouse hotplate test; expressed as licking latency after 15 min of treatment at a dose of 10 ug intracerebroventricularly; format: functional
Summary of the method: (§2)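 Male Swiss albino mice (23-30 g); icv injection of 5 μL (saline or H2O/DMSO 2:1) under brief anaesthesia. Paw-licking latency (s) on hot plate read before injection and every 15 min up to 60 min. Mice with pretest latency below 12 or over 18 s excluded; cutoff 45 s. Statistics against saline- or vehicle-treated controls.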

[2] = test system: Rattus norvegicus; assay: Antihyperalgesic activity was evaluated in rat (dx) paw pressure test after 30 min at a dose of 10 ug intracerebroventricularly
[3] = species on record: Mus musculus; assay: Percentage analgesic efficacy when compared to morphine; format: functional; set-up: concentration or dose not given beside the values
Summary of the method: (§3)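 Male Swiss albino mice, hot-plate test, paw-licking latency; pretest 12–18 s required, cutoff 45 s. Icv injection of 5 μL under brief anaesthesia, in saline or H2O/DMSO 2:1, at maximal soluble dose. Latency read before and every 15 min after dosing. Efficacy = (peak latency − pretest) as % of the same value for morphine 10 μg/mouse icv; non-significant effects scored 0.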

[4] = test system: Rattus norvegicus; assay: Antihyperalgesic activity was evaluated in rat (sn) paw pressure test after 30 min at a dose of 10 ug intracerebroventricularly
[5] = test system: Rattus norvegicus; assay: Antihyperalgesic activity was evaluated in rat (dx) paw pressure test after 60 min at a dose of 10 ug intracerebroventricularly
[6] = test system: Rattus norvegicus; assay: Antihyperalgesic activity was evaluated in rat (dx) paw pressure test after 45 min at a dose of 10 ug intracerebroventricularly
[7] = test system: Rattus norvegicus; assay: Antihyperalgesic activity was evaluated in rat (sn) paw pressure test after 60 min at a dose of 10 ug intracerebroventricularly
[8] = test system: Mus musculus; assay: (§4) Analgesic activity was evaluated in mouse hotplate test; expressed as licking latency after 30 min of treatment at a dose of 10 ug intracerebroventricularly; format: functional; summary of the method: as §2
[9] = test system: Mus musculus; assay: (§5) Analgesic activity was evaluated in mouse hotplate test; expressed as licking latency after 45 min of treatment at a dose of 10 ug intracerebroventricularly; format: functional; summary of the method: as §2
[10] = test system: Rattus norvegicus; assay: Antihyperalgesic activity was evaluated in rat (sn) paw pressure test after 45 min at a dose of 10 ug intracerebroventricularly
[11] = test system: Mus musculus; assay: Analgesic activity was evaluated in mouse hotplate test; expressed as licking latency after 30 min of treatment at a dose of 5 ug intracerebroventricularly; format: functional; summary of the method: as §2
[12] = test system: Mus musculus; assay: Analgesic activity was evaluated in mouse hotplate test; expressed as licking latency after 15 min of treatment at a dose of 5 ug intracerebroventricularly; format: functional; summary of the method: as §2
[13] = test system: Mus musculus; assay: Analgesic activity was evaluated in mouse hotplate test; expressed as licking latency after 45 min of treatment at a dose of 5 ug intracerebroventricularly; format: functional; summary of the method: as §2
[14] = test system: Rattus norvegicus; assay: Antihyperalgesic activity was evaluated in rat (dx) paw pressure test after 30 min at a dose of 50 ug intracerebroventricularly
[15] = test system: Mus musculus; assay: Analgesic activity was evaluated in mouse hotplate test; expressed as licking latency after 45 min of treatment at a dose of 50 ug intracerebroventricularly; format: functional; summary of the method: as §2
[16] = test system: Mus musculus; assay: Analgesic activity was evaluated in mouse hotplate test; expressed as licking latency before treatment at a dose of 25 ug intracerebroventricularly; format: functional; summary of the method: as §2
[17] = test system: Rattus norvegicus; assay: Antihyperalgesic activity was evaluated in rat (sn) paw pressure test after 30 min at a dose of 50 ug intracerebroventricularly
[18] = test system: Mus musculus; assay: Analgesic activity was evaluated in mouse hotplate test; expressed as licking latency after 15 min of treatment at a dose of 50 ug intracerebroventricularly; format: functional; summary of the method: as §2
[19] = test system: Mus musculus; assay: Percentage analgesic efficacy when compared to morphine at 10 ug intracerebroventricularly; format: functional; summary of the method: as §3
[20] = test system: Mus musculus; assay: Analgesic activity was evaluated in mouse hotplate test; expressed as licking latency after 15 min of treatment at a dose of 25 ug intracerebroventricularly; format: functional; summary of the method: as §2
[21] = test system: Mus musculus; assay: Analgesic activity was evaluated in mouse hotplate test; expressed as licking latency after 30 min of treatment at a dose of 25 ug intracerebroventricularly; format: functional; summary of the method: as §2
[22] = test system: Mus musculus; assay: Analgesic activity was evaluated in mouse hotplate test; expressed as licking latency after 30 min of treatment at a dose of 50 ug intracerebroventricularly; format: functional; summary of the method: as §2
[23] = test system: Mus musculus; assay: Percentage analgesic efficacy when compared to morphine at 50 ug intracerebroventricularly; format: functional; summary of the method: as §3
[24] = biological target: Voltage-dependent N-type calcium channel subunit alpha-1B (Rattus norvegicus) (UniProt Q02294); assay: In vitro antagonism of N-type calcium channels expressed in PC12 cells was determined as the increase in intracellular calcium influx in the presence of 10 uM nifedipine
Voltage-dependent N-type calcium channel subunit alpha-1B (Rattus norvegicus), sequence (Q02294 whole entry, looked up): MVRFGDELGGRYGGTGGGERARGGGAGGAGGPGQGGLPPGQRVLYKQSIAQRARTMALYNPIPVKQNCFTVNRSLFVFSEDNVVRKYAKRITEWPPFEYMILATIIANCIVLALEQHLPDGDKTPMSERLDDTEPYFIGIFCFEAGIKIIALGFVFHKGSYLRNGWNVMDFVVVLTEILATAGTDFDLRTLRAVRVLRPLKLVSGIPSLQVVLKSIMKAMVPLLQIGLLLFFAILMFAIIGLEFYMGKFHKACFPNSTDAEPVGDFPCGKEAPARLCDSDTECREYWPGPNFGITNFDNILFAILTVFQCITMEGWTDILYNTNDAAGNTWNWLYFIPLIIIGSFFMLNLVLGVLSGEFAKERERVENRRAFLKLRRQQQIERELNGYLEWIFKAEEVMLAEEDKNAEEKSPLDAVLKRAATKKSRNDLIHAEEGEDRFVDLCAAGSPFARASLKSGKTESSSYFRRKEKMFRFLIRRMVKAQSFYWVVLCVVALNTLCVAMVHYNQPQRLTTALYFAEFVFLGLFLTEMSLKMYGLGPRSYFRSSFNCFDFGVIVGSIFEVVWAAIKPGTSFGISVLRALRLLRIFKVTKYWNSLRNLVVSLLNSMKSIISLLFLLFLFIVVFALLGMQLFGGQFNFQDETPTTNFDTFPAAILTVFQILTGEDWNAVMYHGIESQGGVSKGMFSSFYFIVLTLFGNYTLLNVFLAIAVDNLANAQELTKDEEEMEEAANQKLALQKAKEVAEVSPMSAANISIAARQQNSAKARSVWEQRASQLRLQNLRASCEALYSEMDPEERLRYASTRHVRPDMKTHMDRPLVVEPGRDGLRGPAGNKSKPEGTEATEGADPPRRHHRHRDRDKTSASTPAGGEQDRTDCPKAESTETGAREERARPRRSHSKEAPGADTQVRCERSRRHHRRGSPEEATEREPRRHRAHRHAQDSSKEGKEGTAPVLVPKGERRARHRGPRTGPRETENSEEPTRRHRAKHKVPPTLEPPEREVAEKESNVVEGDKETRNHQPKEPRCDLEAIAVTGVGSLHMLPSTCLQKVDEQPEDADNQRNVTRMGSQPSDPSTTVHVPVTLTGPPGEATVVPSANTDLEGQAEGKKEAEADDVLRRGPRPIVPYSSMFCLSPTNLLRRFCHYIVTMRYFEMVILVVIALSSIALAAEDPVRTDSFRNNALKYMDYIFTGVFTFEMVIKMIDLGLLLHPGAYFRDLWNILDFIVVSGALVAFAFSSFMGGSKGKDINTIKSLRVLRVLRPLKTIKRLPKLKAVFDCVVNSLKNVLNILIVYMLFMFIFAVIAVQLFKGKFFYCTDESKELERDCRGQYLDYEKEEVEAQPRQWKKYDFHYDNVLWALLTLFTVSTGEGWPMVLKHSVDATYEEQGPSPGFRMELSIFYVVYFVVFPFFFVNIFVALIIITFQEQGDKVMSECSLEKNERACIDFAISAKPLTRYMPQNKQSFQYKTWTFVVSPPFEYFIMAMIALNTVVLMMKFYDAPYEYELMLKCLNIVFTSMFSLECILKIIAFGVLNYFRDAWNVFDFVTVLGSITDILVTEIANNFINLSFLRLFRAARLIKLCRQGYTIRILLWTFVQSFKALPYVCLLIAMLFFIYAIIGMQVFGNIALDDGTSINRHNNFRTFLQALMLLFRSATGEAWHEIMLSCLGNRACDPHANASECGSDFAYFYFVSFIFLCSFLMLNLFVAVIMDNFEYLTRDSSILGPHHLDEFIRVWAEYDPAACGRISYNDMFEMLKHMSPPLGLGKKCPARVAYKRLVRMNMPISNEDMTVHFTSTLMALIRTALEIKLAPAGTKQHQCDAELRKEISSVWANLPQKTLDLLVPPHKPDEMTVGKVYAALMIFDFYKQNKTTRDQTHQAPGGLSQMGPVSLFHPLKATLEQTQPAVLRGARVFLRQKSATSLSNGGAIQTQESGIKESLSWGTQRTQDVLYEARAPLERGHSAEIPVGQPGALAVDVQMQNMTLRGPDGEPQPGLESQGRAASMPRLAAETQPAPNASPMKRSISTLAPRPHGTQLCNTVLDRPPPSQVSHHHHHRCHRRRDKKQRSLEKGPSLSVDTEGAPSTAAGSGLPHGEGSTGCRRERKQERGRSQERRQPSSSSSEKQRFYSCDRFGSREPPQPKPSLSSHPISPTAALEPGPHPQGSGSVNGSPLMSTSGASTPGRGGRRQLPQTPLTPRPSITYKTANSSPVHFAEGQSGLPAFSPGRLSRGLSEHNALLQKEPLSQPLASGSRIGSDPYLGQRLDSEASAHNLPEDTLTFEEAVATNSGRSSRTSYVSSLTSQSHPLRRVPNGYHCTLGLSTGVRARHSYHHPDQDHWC

[25] = test system: Rattus norvegicus; assay: Antihyperalgesic activity was evaluated in rat (dx) paw pressure test after 45 min at a dose of 50 ug intracerebroventricularly
[26] = test system: Mus musculus; assay: Analgesic activity was evaluated in mouse hotplate test; expressed as licking latency before treatment at a dose of 10 ug intracerebroventricularly; format: functional; summary of the method: as §2
[27] = test system: Rattus norvegicus; assay: Antihyperalgesic activity was evaluated in rat (sn) paw pressure test after 60 min at a dose of 50 ug intracerebroventricularly
[28] = test system: Rattus norvegicus; assay: Antihyperalgesic activity was evaluated in rat (dx) paw pressure test after 60 min at a dose of 50 ug intracerebroventricularly
[29] = test system: Rattus norvegicus; assay: Antihyperalgesic activity was evaluated in rat (sn) paw pressure test after 45 min at a dose of 50 ug intracerebroventricularly
[30] = test system: Mus musculus; assay: Analgesic activity was evaluated in mouse hotplate test; expressed as licking latency after 45 min of treatment at a dose of 25 ug intracerebroventricularly; format: functional; summary of the method: as §2
[31] = test system: Mus musculus; assay: Analgesic activity was evaluated in mouse hotplate test; expressed as licking latency after 15 min of treatment at a dose of 40 ug intracerebroventricularly; format: functional; summary of the method: as §2
[32] = test system: Mus musculus; assay: Analgesic activity was evaluated in mouse hotplate test; expressed as licking latency after 30 min of treatment at a dose of 40 ug intracerebroventricularly; format: functional; summary of the method: as §2
[33] = test system: Mus musculus; assay: Analgesic activity was evaluated in mouse hotplate test; expressed as licking latency after 45 min of treatment at a dose of 40 ug intracerebroventricularly; format: functional; summary of the method: as §2
[34] = test system: Rattus norvegicus; assay: Antihyperalgesic activity was evaluated in rat (sn) paw pressure test after 60 min at a dose of 40 ug intracerebroventricularly
[35] = test system: Rattus norvegicus; assay: Antihyperalgesic activity was evaluated in rat (sn) paw pressure test after 45 min at a dose of 40 ug intracerebroventricularly
[36] = biological target: Voltage-dependent N-type calcium channel subunit alpha-1B (Rattus norvegicus) (UniProt Q02294); assay: In vitro antagonism of N-type calcium channels expressed in PC12 cells was determined as the increase in intracellular calcium influx
[37] = test system: Rattus norvegicus; assay: Antihyperalgesic activity was evaluated in rat (dx) paw pressure test after 45 min at a dose of 40 ug intracerebroventricularly
[38] = test system: Rattus norvegicus; assay: Antihyperalgesic activity was evaluated in rat (sn) paw pressure test after 30 min at a dose of 40 ug intracerebroventricularly
[39] = test system: Rattus norvegicus; assay: Antihyperalgesic activity was evaluated in rat (dx) paw pressure test after 30 min at a dose of 40 ug intracerebroventricularly
[40] = test system: Rattus norvegicus; assay: Antihyperalgesic activity was evaluated in rat (dx) paw pressure test after 60 min at a dose of 40 ug intracerebroventricularly
[41] = test system: Mus musculus; assay: as §1; format: functional; remark: listed apart in the source
Summary of the method: (§6)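 Male Swiss albino mice (23-30 g); icv injection under brief anaesthesia, 5 μL into the lateral ventricle, in saline or H2O/DMSO (2:1). Hot plate: latency to licking of fore or hind paws timed with a stopwatch before injection and every 15 min up to 60 min. Pretest scores below 12 or over 18 s rejected; cutoff 45 s.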

[42] = test system: Mus musculus; assay: as §4; format: functional; summary of the method: as §6; remark: listed apart in the source
[43] = test system: Mus musculus; assay: as §5; format: functional; summary of the method: as §6; remark: listed apart in the source

CCCCNC1CCN(CCCC(c2ccccc2)c2ccccc2)CC1.O=C(O)C(=O)O
Latency [1]: 22.6 s | Activity [2]: 50.3 g | Efficacy [3]: 64% | Activity [4]: 57.5 g | Activity [5]: 46.5 g | Activity [6]: 52.6 g | Activity [7]: 63 g | Latency [8]: 22.4 s | Latency [9]: 15.8 s | Activity [10]: 61.2 g

COc1ccc(CCNC2CCN(CCCC(c3ccccc3)c3ccccc3)CC2)cc1OC.O=C(O)C(=O)O
Latency [11]: 16.4 s | Latency [12]: 17.7 s | Latency [13]: 16.8 s | Efficacy [3]: 0%

Cl.NC1CCN(C(=O)CCC(c2ccc(F)cc2)c2ccc(F)cc2)CC1
Activity [14]: 55.1 g | Activity [15]: 29.5 s | Activity [16]: 13.9 s | Activity [1]: 15.7 s | Activity [17]: 62.3 g | Activity [18]: 34.1 s | Efficacy [19]: 0% | Activity [20]: 24.6 s | Activity [21]: 23.9 s | Activity [22]: 31.7 s | Efficacy [23]: 147% | pIC50 [24]: 5.62 | Activity [25]: 54.8 g | Activity [26]: 14.3 s | Activity [27]: 54.7 g | Activity [28]: 59.3 g | Activity [8]: 16.1 s | Activity [9]: 16.4 s | Activity [29]: 55.6 g | Activity [30]: 20.5 s

CC(C)CC(N)C(=O)NC1CCN(C(=O)CCC(c2ccc(F)cc2)c2ccc(F)cc2)CC1.Cl (stereo not drawn)
Activity [14]: 62.5 g | Activity [17]: 55.9 g | Efficacy [3]: 71% | Activity [25]: 60.3 g | Activity [27]: 63.2 g | Latency [31]: 23.2 s | Activity [28]: 55.8 g | Latency [32]: 22.6 s | Latency [33]: 16.6 s | Activity [29]: 61.3 g

CNC(CC(C)C)C(=O)NC1CCN(C(=O)CCC(c2ccc(F)cc2)c2ccc(F)cc2)CC1.Cl (stereo not drawn)
Activity [34]: 66.4 g | Activity [35]: 61.3 g | pIC50 [36]: 5.52 | Efficacy [3]: 56% | Activity [37]: 33.4 g | Activity [38]: 55.7 g | Activity [39]: 28.1 g | Latency [31]: 21.5 s | Activity [40]: 30.1 g | Latency [32]: 20.7 s | Latency [33]: 15.5 s

CN1CC[C@]23c4c5ccc(O)c4O[C@H]2[C@@H](O)C=C[C@H]3[C@H]1C5 [MORPHINE]
Latency [41]: 28.6 s | Latency [42]: 27.7 s | Latency [43]: 22.4 s

Reference: ChEMBL document CHEMBL1139437, “Design, synthesis, and preliminary pharmacological evaluation of 4-aminopiperidine derivatives as N-type calcium channel blockers active on pain and neuropathic pain” (J Med Chem, 2004)
